{"source": "ChEMBL document CHEMBL4680306", "about": "“The 3-D conformational shape of N-naphthyl-cyclopenta[d]pyrimidines affects their potency as microtubule targeting agents and their antitumor activity” (Bioorg Med Chem, 2021)", "key": {"[1]": {"test_system": "KM12", "assay": "Cytotoxicity against human KM12 cells assessed as inhibition of cell growth measured after 48 hrs by SRB assay", "type": "functional"}, "[2]": {"test_system": "U-251", "assay": "Cytotoxicity against human U-251 cells assessed as inhibition of cell growth measured after 48 hrs by SRB assay", "type": "functional"}, "[3]": {"test_system": "A549", "assay": "Cytotoxicity against human A549 cells assessed as inhibition of cell growth measured after 48 hrs by SRB assay", "type": "functional"}, "[4]": {"test_system": "NCI-H23", "assay": "Cytotoxicity against human NCI-H23 cells assessed as inhibition of cell growth measured after 48 hrs by SRB assay", "type": "functional"}, "[5]": {"assay": "Inhibition of bovine tubulin polymerization assessed as reduction in extent of assembly preincubated for 15 mins followed by addition of reaction mixture measured after 20 mins by turbidimetric assay", "set-up": "species or system Bos taurus", "procedure,_shortened": "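After chilling, GTP was added (0.4 mM final). Turbidity at 350 nm was read after a jump from 0 °C to 30 °C.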"}, "[6]": {"test_system": "SR", "assay": "Cytotoxicity against human SR cells assessed as inhibition of cell growth measured after 48 hrs by SRB assay", "type": "functional"}, "[7]": {"test_system": "OVCAR-4", "assay": "Cytotoxicity against human OVCAR-4 cells assessed as inhibition of cell growth measured after 48 hrs by SRB assay", "type": "functional"}, "[8]": {"test_system": "SK-MEL-2", "assay": "Cytotoxicity against human SK-MEL-2 cells assessed as inhibition of cell growth measured after 48 hrs by SRB assay", "type": "functional"}, "[9]": {"test_system": "LOX IMVI", "assay": "Cytotoxicity against human LOX IMVI cells assessed as inhibition of cell growth measured after 48 hrs by SRB assay", "type": "functional"}, "[10]": {"test_system": "SK-OV-3", "assay": "Antiproliferative activity against human SK-OV-3 cells assessed as decrease in cell growth measured after 48 hrs by SRB method", "type": "functional, cell-based", "settings": "SK-OV-3, 48 h"}, "[11]": {"test_system": "HT-29", "assay": "Cytotoxicity against human HT-29 cells assessed as inhibition of cell growth measured after 48 hrs by SRB assay", "type": "functional"}, "[12]": {"test_system": "MCF7", "assay": "Cytotoxicity against human MCF7 cells assessed as inhibition of cell growth measured after 48 hrs by SRB assay", "type": "functional"}, "[13]": {"test_system": "SK-MEL-28", "assay": "Cytotoxicity against human SK-MEL-28 cells assessed as inhibition of cell growth measured after 48 hrs by SRB assay", "type": "functional"}, "[14]": {"test_system": "U-251", "assay": "Cytotoxicity against human U251 cell line assessed as inhibition of cell growth after 48 hrs by SRB assay", "type": "functional, cell-based", "settings": "U-251, 48 h"}, "[15]": {"test_system": "K562", "assay": "Cytotoxicity against human K562 cells assessed as inhibition of cell growth measured after 48 hrs by SRB assay", "type": "functional"}, "[16]": {"test_system": "SF-268", "assay": "Cytotoxicity against human SF-268 cells assessed as inhibition of cell growth measured after 48 hrs by SRB assay", "type": "functional"}, "[17]": {"assay": "Antiproliferative activity against human SK-OV-3 MDR-1-6/6 cells expressing Pgp assessed as decrease in cell growth measured after 48 hrs by SRB method", "type": "functional", "settings": "SK-OV-3, 48 h"}, "[18]": {"test_system": "BT-549", "assay": "Cytotoxicity against human BT-549 cells assessed as inhibition of cell growth measured after 48 hrs by SRB assay", "type": "functional"}, "[19]": {"test_system": "TK-10", "assay": "Cytotoxicity against human TK-10 cells assessed as inhibition of cell growth measured after 48 hrs by SRB assay", "type": "functional"}, "[20]": {"test_system": "SF-539", "assay": "Cytotoxicity against human SF-539 cells assessed as inhibition of cell growth measured after 48 hrs by SRB assay", "type": "functional"}, "[21]": {"test_system": "NCI-H522", "assay": "Cytotoxicity against human NCI-H522 cells assessed as inhibition of cell growth measured after 48 hrs by SRB assay", "type": "functional"}, "[22]": {"assay": "Relative resistance, ratio of IC50 for antiproliferative activity against human SK-OV-3 MDR-1-6/6 cells expressing Pgp to IC50 antiproliferative activity against human SK-OV-3 cells", "type": "functional"}, "[23]": {"test_system": "SNB-75", "assay": "Cytotoxicity against human SNB-75 cells assessed as inhibition of cell growth measured after 48 hrs by SRB assay", "type": "functional"}, "[24]": {"test_system": "SN12C", "assay": "Cytotoxicity against human SN12C cells assessed as inhibition of cell growth measured after 48 hrs by SRB assay", "type": "functional"}, "[25]": {"test_system": "HCT-116", "assay": "Cytotoxicity against human HCT-116 cells assessed as inhibition of cell growth measured after 48 hrs by SRB assay", "type": "functional"}, "[26]": {"test_system": "HL-60(TB)", "assay": "Cytotoxicity against human HL-60(TB) cells assessed as inhibition of cell growth measured after 48 hrs by SRB assay", "type": "functional"}, "[27]": {"test_system": "MDA-MB-231", "assay": "Cytotoxicity against human MDA-MB-231 cells assessed as inhibition of cell growth measured after 48 hrs by SRB assay", "type": "functional"}, "[28]": {"assay": "Cytotoxicity against human SK-MEL-5 cells assessed as inhibition of cell growth measured after 48 hrs by SRB assay", "type": "functional"}, "[29]": {"test_system": "DU-145", "assay": "Cytotoxicity against human DU-145 cells assessed as inhibition of cell growth measured after 48 hrs by SRB assay", "type": "functional"}, "[30]": {"test_system": "NCI/ADR-RES", "assay": "Cytotoxicity against human NCI/ADR-RES cells assessed as inhibition of cell growth measured after 48 hrs by SRB assay", "type": "functional"}, "[31]": {"test_system": "HOP-62", "assay": "Cytotoxicity against human HOP-62 cells assessed as inhibition of cell growth measured after 48 hrs by SRB assay", "type": "functional"}, "[32]": {"test_system": "SF-295", "assay": "Cytotoxicity against human SF-295 cells assessed as inhibition of cell growth measured after 48 hrs by SRB assay", "type": "functional"}, "[33]": {"test_system": "HOP-92", "assay": "Cytotoxicity against human HOP-92 cells assessed as inhibition of cell growth measured after 48 hrs by SRB assay", "type": "functional"}, "[34]": {"test_system": "M14", "assay": "Cytotoxicity against human M14 cells assessed as inhibition of cell growth measured after 48 hrs by SRB assay", "type": "functional"}, "[35]": {"test_system": "U-251", "assay": "Antitumour activity against human U251 cells xenografted in NCr athymic nude nu/nu mouse assessed as decrease in tumour growth at 17.5 mg/kg twice in a week", "type": "functional, organism-based"}, "[36]": {"test_system": "HCC 2998", "assay": "Cytotoxicity against human HCC 2998 cells assessed as inhibition of cell growth measured after 48 hrs by SRB assay", "type": "functional"}, "[37]": {"test_system": "CAKI-1", "assay": "Cytotoxicity against human CAKI-1 cells assessed as inhibition of cell growth measured after 48 hrs by SRB assay", "type": "functional"}, "[38]": {"test_system": "SK-OV-3", "assay": "Cytotoxicity against human SK-OV-3 cells assessed as inhibition of cell growth measured after 48 hrs by SRB assay", "type": "functional"}, "[39]": {"test_system": "PC-3", "assay": "Cytotoxicity against human PC-3 cells assessed as inhibition of cell growth measured after 48 hrs by SRB assay", "type": "functional"}, "[40]": {"test_system": "MOLT-4", "assay": "Cytotoxicity against human MOLT-4 cells assessed as inhibition of cell growth measured after 48 hrs by SRB assay", "type": "functional"}, "[41]": {"test_system": "CCRF-CEM", "assay": "Cytotoxicity against human CCRF-CEM cells assessed as inhibition of cell growth measured after 48 hrs by SRB assay", "type": "functional"}, "[42]": {"organism": "Bos taurus", "assay": "Inhibition of [3H]colchicine binding to bovine tubulin at 5 uM measured after 10 mins by scintillation counting", "procedure,_shortened": "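Purified bovine brain tubulin at 1.0 µM was mixed with 5.0 µM [3H]colchicine and inhibitor, plus components that stabilize colchicine binding, in 5% DMSO; tubulin was added last, on ice. Binding ran 10 min at 37 °C and was stopped with ice water. Mixtures were filtered through stacked DEAE-cellulose filters, and bound radiolabel was measured by scintillation counting.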"}, "[43]": {"test_system": "OVCAR-8", "assay": "Cytotoxicity against human OVCAR-8 cells assessed as inhibition of cell growth measured after 48 hrs by SRB assay", "type": "functional"}, "[44]": {"test_system": "RXF 393", "assay": "Cytotoxicity against human RXF 393 cells assessed as inhibition of cell growth measured after 48 hrs by SRB assay", "type": "functional"}}, "note": "Calls of active or inactive are those of the source. No cut-off for these calls is given here."}
{"compound": "COc1cccc2cc(N(C)c3nc(C)nc4c3CCC4)ccc12", "values": [{"measurement": "GI50", "setting": "[1]", "value": "< 10", "unit": "nM"}, {"measurement": "GI50", "setting": "[2]", "value": "< 10", "unit": "nM"}, {"measurement": "GI50", "setting": "[3]", "value": "< 10", "unit": "nM"}, {"measurement": "GI50", "setting": "[4]", "value": "< 10", "unit": "nM"}, {"measurement": "IC50", "setting": "[5]", "value": 980, "unit": "nM"}, {"measurement": "GI50", "setting": "[6]", "value": "< 10", "unit": "nM"}, {"measurement": "GI50", "setting": "[7]", "value": 10.9, "unit": "nM"}, {"measurement": "GI50", "setting": "[8]", "value": "< 10", "unit": "nM"}, {"measurement": "GI50", "setting": "[9]", "value": "< 10", "unit": "nM"}, {"measurement": "IC50", "setting": "[10]", "value": 2.7, "unit": "nM"}, {"measurement": "GI50", "setting": "[11]", "value": "< 10", "unit": "nM"}, {"measurement": "GI50", "setting": "[12]", "value": "< 10", "unit": "nM"}, {"measurement": "GI50", "setting": "[13]", "value": 5630, "unit": "nM"}, {"measurement": "IC50", "setting": "[14]", "value": 17.6, "unit": "nM"}, {"measurement": "GI50", "setting": "[15]", "value": "< 10", "unit": "nM"}, {"measurement": "GI50", "setting": "[16]", "value": "< 10", "unit": "nM"}, {"measurement": "IC50", "setting": "[17]", "value": 5.7, "unit": "nM"}, {"measurement": "GI50", "setting": "[18]", "value": "< 10", "unit": "nM"}, {"measurement": "GI50", "setting": "[19]", "value": 9320, "unit": "nM"}, {"measurement": "GI50", "setting": "[20]", "value": "< 10", "unit": "nM"}, {"measurement": "GI50", "setting": "[21]", "value": "< 10", "unit": "nM"}, {"measurement": "Ratio IC50", "setting": "[22]", "value": 2.1}, {"measurement": "GI50", "setting": "[23]", "value": 1890, "unit": "nM"}, {"measurement": "GI50", "setting": "[24]", "value": "< 10", "unit": "nM"}, {"measurement": "GI50", "setting": "[25]", "value": "< 10", "unit": "nM"}, {"measurement": "GI50", "setting": "[26]", "value": "< 10", "unit": "nM"}, {"measurement": "GI50", "setting": "[27]", "value": "< 10", "unit": "nM"}, {"measurement": "GI50", "setting": "[28]", "value": "< 10", "unit": "nM"}, {"measurement": "GI50", "setting": "[29]", "value": "< 10", "unit": "nM"}, {"measurement": "GI50", "setting": "[30]", "value": "< 10", "unit": "nM"}, {"measurement": "GI50", "setting": "[31]", "value": "< 10", "unit": "nM"}, {"measurement": "GI50", "setting": "[32]", "value": "< 10", "unit": "nM"}, {"measurement": "GI50", "setting": "[33]", "value": 28.5, "unit": "nM"}, {"measurement": "GI50", "setting": "[34]", "value": "< 10", "unit": "nM"}, {"measurement": "inhibition", "setting": "[35]", "value": "Active"}, {"measurement": "GI50", "setting": "[36]", "value": "< 10", "unit": "nM"}, {"measurement": "GI50", "setting": "[37]", "value": "< 10", "unit": "nM"}, {"measurement": "GI50", "setting": "[38]", "value": "< 10", "unit": "nM"}, {"measurement": "GI50", "setting": "[39]", "value": "< 10", "unit": "nM"}, {"measurement": "GI50", "setting": "[40]", "value": "< 10", "unit": "nM"}, {"measurement": "GI50", "setting": "[41]", "value": "< 10", "unit": "nM"}, {"measurement": "inhibition", "setting": "[42]", "value": 98, "unit": "%"}, {"measurement": "GI50", "setting": "[43]", "value": "< 10", "unit": "nM"}, {"measurement": "GI50", "setting": "[44]", "value": "< 10", "unit": "nM"}]}
